# Source: PubChem
# INS promoter act = activators of insulin promoter-driven GFP, primary screen, imaging, TRM-6 cells (human fetal islet line), eGFP reporter, cell count | plate-scaled: unstimulated 0, stimulated control 100 | activation, % at 2 µM | 130,000 tested, 0.81% active;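 active means activation at 2 µM above a set limit, confirmed on inspection of the cell images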;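 further: share of cells whose green reporter signal exceeds an intensity cutoff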
#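 test system = TRM-6 insulin promoter–eGFP reporter cells | benchmarks = stimulated versus unstimulated wells as plate controls | read-out basis = percent cells above green-intensity threshold, converted to percent activation versus plate controls | detection = fixed-cell fluorescence microscopy, eGFP plus Hoechst | incubation = tamoxifen pre-incubation 15 h overnight, then compound exposure 48 h at 37 °C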
# Numbers without * were called inactive; [ ] = dose if it differs, or a comment. This excerpt belongs to a sample that is enriched for hits.
SMILES,INS promoter act
CC(NC(=O)C12CC3(C)CC(C)(CC(C)(C3)C1)C2)C(=O)O (centres undefined),-70.6
CC(c1ccccc1)n1cc(C(=O)NCc2cccnc2)nn1 (centres undefined),0.0
Cc1nc2ccc(S(=O)(=O)NC(C(=O)NCc3cccs3)C(C)C)cc2s1 (centres undefined),250.0*
COc1ccc(N=C2SC(C(=O)Nc3ccc(OC)cc3)CC(=O)N2CCN2CCOCC2)cc1 (centres undefined),0.0
Cc1nn(-c2cc(N3CCCC3)ccc2[N+](=O)[O-])c(=O)c2ccccc12,133.9*
CC(C)CNC(=O)CN(C)S(=O)(=O)c1ccc(F)cc1,-8.3
Cc1ccc(-c2nn(-c3cc(Cl)ccc3[N+](=O)[O-])c(=O)c3ccccc23)cc1,2.2
CC(C)CNS(=O)(=O)c1ccc(CCC(=O)N2CCN(Cc3ccc4c(c3)OCO4)CC2)cc1,468.8*
CCN(CC)S(=O)(=O)c1cc(C(=O)OCC(=O)Nc2cccc(C)c2C)ccc1F,0.0
CCOC(=O)c1ccc(NC(=O)COc2ccc(-n3cnnn3)cc2)cc1,3.2
N#C/C(=C/c1ccc(-c2ccc(S(N)(=O)=O)cc2)o1)c1nc2ccccc2s1,257.1*
Cc1ccc(NC(=O)CSc2nnc(-c3cccnc3)s2)cc1,9.4
Cc1ccc(N(C(=O)CCl)C(C(=O)NC2CCCCC2)c2cccnc2)cc1C (centres undefined),163.2
O=C1OC(c2ccc(F)cc2)=C/C1=C\c1ccc([N+](=O)[O-])o1,168.8
CNC(=O)CSc1nc(-c2ccccc2)c(-c2ccccc2)[nH]1,0.0
Cc1nn(Cc2ccc(Cl)c(Cl)c2)c(C)c1NC(=O)c1cn(-c2ccccc2)nc1-c1ccccc1,7.0
N#CC1=C(N)C(C#N)(C#N)C(c2ccncc2)C2CN(C(=O)OCc3ccccc3)CC=C12 (centres undefined),-4.8
O=C(NNC(=O)c1ccc([N+](=O)[O-])cc1Cl)c1ccncc1,-7.9
c1ccc2c(c1)CCN(Cc1nnnn1Cc1ccc3c(c1)OCO3)C2,-7.0
O=C(Oc1ccc(C(=S)N2CCOCC2)cc1)c1ccccc1,-5.9
O=C1C2C3C=CC(C4CC34)C2C(=O)N1/N=C/c1cccs1 (centres undefined),9.7
CCCCc1ccc(C2C(C#N)=C(N)SC(N)=C2C#N)s1,275.0*
O=C(O)CC(c1ccccc1)c1ccccc1,0.0
O=C(c1ccc(F)cc1)c1cn[nH]c1-c1ccccc1O,171.0*
Cc1ccc(CN2CCN(/N=C/c3ccc(C(F)(F)F)cc3)CC2)c(C)c1,-3.3
SMILES,INS promoter act
O=C(CSc1nnc(-c2ccc(Cl)cc2)n1Cc1ccco1)NCc1ccc2c(c1)OCO2,80.0*
Cc1c(-n2c(SCC(=O)O)nnc2-c2ccccc2Cl)c(=O)n(-c2ccccc2)n1C,40.0
Cc1cccc(NC(=O)CSc2nncn2-c2ccccn2)c1,3.7
CC(C)(c1ccccc1)c1ccc(OCCCNCCO)cc1,-6.5
CN1/C(=N\O)c2cccc3cccc1c23,6.7
CCN1CC=C2C(C#N)=C(N)C(C#N)(C#N)[C@H](c3cccc(OC)c3OC)[C@H]2C1,614.3*
O=C(c1ccncc1)N1CCN(C(=O)c2cccs2)CC1,4.5
Cc1nc(CC(C)C)cc(C(=O)N2CCCC(CNS(=O)(=O)c3cccs3)C2)n1 (centres undefined),421.4*
O=C(CCCCCCN1C(=O)c2ccccc2C1=O)N1CCC(c2ccccc2)C1 (centres undefined),310.8
O=C(Nc1ccc(S(=O)(=O)N2CCCCC2)cc1)c1ccncc1,8.3
CC(CC(=O)Nc1nncs1)c1ccccc1 (centres undefined),0.0
CCOC(=O)C(=NC1CCS(=O)(=O)C1)NNc1ccc(Br)cc1 (centres undefined),-8.3
CN1c2cccc3cccc(c23)N(C)C1(C)C,6.1
O=c1c2ccccc2nc2ccc(NCc3cccs3)nn12,-7.1
C/C=C/C=N/NC(=O)CN(c1ccc(Br)cc1)S(=O)(=O)c1ccccc1,-3.2
CC(C)OCC(O)CS(=O)Cc1ccccc1 (centres undefined),0.0
CN(C)c1nc(NS(=O)(=O)c2ccc(Cl)cc2)nc(N(C)C)n1,-71.4
CCOCCCn1c(=S)[nH]c2cc(C(=O)N3CCC(C(N)=O)(N4CCCCC4)CC3)ccc2c1=O,-6.7
Cc1ccc(CC(=O)N2CCN(c3ccccn3)CC2)cc1,-7.0
CN1CCC/C1=C/C=C1\SC(=S)NC1=O,-9.7
O=C(NNC(=S)NCC1CCCO1)c1cccc(S(=O)(=O)N2CCOCC2)c1 (centres undefined),-72.2
CCCCn1c(/N=C/c2ccc3c(c2)OCO3)nc2ccccc21,80.7*
CCc1sc(C(=O)Nc2ccc(F)cc2C)cc1C,-2.9
CCS(=O)(=O)NCC(c1cccnc1)N1CCN(c2ccc(F)cc2)CC1 (centres undefined),7.1
O=C(Nc1cccc(-c2cnc3ccccc3n2)c1)c1cccc(NC(=O)c2ccco2)c1,7.1
Cc1ccc2cc(CN(CCO)Cc3nnnn3Cc3ccc(F)cc3)c(=O)[nH]c2c1,140.0*
O=c1[nH]c2ccc(N=Cc3c(O)ccc4cc(Br)ccc34)cc2[nH]1,-5.9
Cc1cc(=O)nc2c3ccccc3n(C(C)C(=O)Nc3c(F)c(F)c(F)c(F)c3F)n12 (centres undefined),0.0
COC(=O)COc1ccc(S(=O)(=O)N2CCN(c3ccc(F)cc3)CC2)cc1,-2.9
Cc1nn(Cc2ccccc2Cl)c(C)c1C(=O)N1CCN(c2ccccc2)CC1,0.0
